Values after ≈ are worked out from the molar mass of the structure shown.
Assays:
rhinovirus A2 [1] = experiment: Anti-HRV activity against HRV-2 strain; assay type: functional, organism-based, human rhinovirus type 2; conditions: Rhinovirus A
Human rhinovirus 1A = experiment: Anti-HRV activity against HRV-1A strain; assay type: functional, organism-based, human rhinovirus type 1
Outline: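 Cell-culture cytopathic effect (CPE) inhibition assay adapted from a microplate tissue-culture method. Each test was run in duplicate. EC50 was read both visually and by dye uptake. Results varied by generally no more than one dilution between duplicate runs and between read-out methods.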

KB [2] = experiment: (§1) Cellular toxicity in KB cells; assay type: functional; conditions: Homo sapiens
MRC5 = experiment: Cellular toxicity in MRC-5 cells; assay type: functional; conditions: Homo sapiens
rhinovirus B14 [3] = experiment: Anti-HRV activity against HRV-14 strain; assay type: functional, organism-based, human rhinovirus type 14; conditions: Rhinovirus B
KB [4] = experiment: as §1; assay type: functional; conditions: Homo sapiens; remark: listed apart in the source
rhinovirus B14 [5] = experiment: Anti-HRV activity against HRV serotype 14; assay type: functional, organism-based, human rhinovirus type 14; conditions: Rhinovirus B
rhinovirus A15 = experiment: Anti-HRV activity against HRV serotype 15; assay type: functional, organism-based; conditions: Rhinovirus A
rhinovirus A16 = experiment: Anti-HRV activity against HRV serotype 16; assay type: functional, organism-based; conditions: Rhinovirus A
rhinovirus A2 [6] = experiment: Anti-HRV activity against HRV serotype 2; assay type: functional, organism-based, human rhinovirus type 2; conditions: Rhinovirus A
rhinovirus A29 = experiment: Anti-HRV activity against HRV serotype 29; assay type: functional, organism-based; conditions: Rhinovirus A
rhinovirus A39 = experiment: Anti-HRV activity against HRV serotype 39; assay type: functional, organism-based; conditions: Rhinovirus A
rhinovirus A45 = experiment: Anti-HRV activity against HRV serotype 45; assay type: functional, organism-based; conditions: Rhinovirus A
rhinovirus A51 = experiment: Anti-HRV activity against HRV serotype 51; assay type: functional, organism-based; conditions: Rhinovirus A
rhinovirus A59 = experiment: Anti-HRV activity against HRV serotype 59; assay type: functional, organism-based; conditions: Rhinovirus A
rhinovirus A63 = experiment: Anti-HRV activity against HRV serotype 63; assay type: functional, organism-based; conditions: Rhinovirus A
rhinovirus B70 = experiment: Anti-HRV activity against HRV serotype 70; assay type: functional, organism-based; conditions: Rhinovirus B
rhinovirus B72 = experiment: Anti-HRV activity against HRV serotype 72; assay type: functional, organism-based; conditions: Rhinovirus B
rhinovirus A85 = experiment: Anti-HRV activity against HRV serotype 85; assay type: functional, organism-based; conditions: Rhinovirus A
rhinovirus B86 = experiment: Anti-HRV activity against HRV serotype 86; assay type: functional, organism-based; conditions: Rhinovirus B
rhinovirus A89 = experiment: Anti-HRV activity against HRV serotype 89; assay type: functional, organism-based, human rhinovirus type 89; conditions: Rhinovirus A
rhinovirus A9 = experiment: Anti-HRV activity against HRV serotype 9; assay type: functional, organism-based; conditions: Rhinovirus A
Human rhinovirus sp. = experiment: Percent inhibition of 100 HRV strains by the compound at a concentration of 0.064 ug/ml; assay type: functional
KB [7] = experiment: Cellular toxicity against KB cells in HRV-14 strain; assay type: functional; conditions: Homo sapiens

| EC50 (rhinovirus A2 [1]) [µg/mL] | EC50 (Human rhinovirus 1A) [µg/mL] | EC50 (rhinovirus B14 [3]) [µg/mL] | Structure (SMILES) | CC50 (KB [2]) [µg/mL] | CC50 (MRC5) [µg/mL] | CC50 (KB [4]) [µg/mL] | further results |
| --- | --- | --- | --- | --- | --- | --- | --- |
| < 0.05 | < 0.16 | – | CCOC(=O)c1ccc(OCCC2CCN(c3ccc(Cl)nn3)CC2)cc1 | 50 (≈ 128 µM) | > 50 | – | – |
| 0.08 (≈ 0.217 µM) | – | 0.023 (≈ 0.0624 µM) | CO/N=C(\C)c1ccc(OCCC2CCN(c3ccc(C)nn3)CC2)cc1 | > 1 | – | > 1 | – |
| – | < 0.16 | 0.0016 (≈ 0.00433 µM) | CCOC(=O)c1ccc(OCCC2CCN(c3ccc(C)nn3)CC2)cc1 [PIRODAVIR] | – | > 50 | – | EC50 (rhinovirus B14 [5]): 0.00365 µg/mL (≈ 0.00988 µM); EC50 (rhinovirus A15): 0.00702 µg/mL (≈ 0.019 µM); EC50 (rhinovirus A16): 0.0152 µg/mL (≈ 0.0412 µM); EC50 (rhinovirus A2 [6]): 0.00277 µg/mL (≈ 0.0075 µM); EC50 (rhinovirus A29): 0.00374 µg/mL (≈ 0.0101 µM); EC50 (rhinovirus A39): 0.0018 µg/mL (≈ 0.00487 µM); EC50 (rhinovirus A45): > 5 µg/mL; EC50 (rhinovirus A51): 0.00521 µg/mL (≈ 0.0141 µM); EC50 (rhinovirus A59): 0.00437 µg/mL (≈ 0.0118 µM); EC50 (rhinovirus A63): 0.00083 µg/mL (≈ 0.00225 µM); EC50 (rhinovirus B70): 0.00214 µg/mL (≈ 0.00579 µM); EC50 (rhinovirus B72): 0.0348 µg/mL (≈ 0.0941 µM); EC50 (rhinovirus A85): 0.00472 µg/mL (≈ 0.0128 µM); EC50 (rhinovirus B86): 0.00956 µg/mL (≈ 0.0259 µM); EC50 (rhinovirus A89): 0.0057 µg/mL (≈ 0.0154 µM); EC50 (rhinovirus A9): 0.00205 µg/mL (≈ 0.00555 µM); inhibition at 0.064 µg/mL (Human rhinovirus sp.): 80%; CC50 (KB [7]): > 1 µg/mL |
| – | < 0.16 | 0.002 (≈ 0.00514 µM) | CCO/N=C/c1ccc(OCCC2CCN(c3ccc(Cl)nn3)CC2)cc1 | – | > 50 | 0.8 (≈ 2.06 µM) | – |
| 4 (≈ 10.6 µM) | 8.52 (≈ 22.7 µM) | – | NNC(=O)c1ccc(OCCC2CCN(c3ccc(Cl)nn3)CC2)cc1 | 20 (≈ 53.2 µM) | > 50 | – | – |
| 0.9 (≈ 2 µM) | – | 0.4 (≈ 0.887 µM) | Clc1ccc(N2CCC(CCOc3ccc(/C=N/OCc4ccccc4)cc3)CC2)nn1 | 0.6 (≈ 1.33 µM) | – | 0.6 (≈ 1.33 µM) | – |
| > 0.25 | – | 0.062 (≈ 0.182 µM) | Cc1ccc(N2CCC(CCOc3ccc(/C=N/O)cc3)CC2)nn1 | > 0.25 | – | > 0.25 | – |
| 2 (≈ 5.78 µM) | 9.72 (≈ 28.1 µM) | – | O=Cc1ccc(OCCC2CCN(c3ccc(Cl)nn3)CC2)cc1 | 20 (≈ 57.8 µM) | > 50 | – | – |
| 0.02 (≈ 0.0496 µM) | – | 0.018 (≈ 0.0447 µM) | CC(C)O/N=C/c1ccc(OCCC2CCN(c3ccc(Cl)nn3)CC2)cc1 | 1 (≈ 2.48 µM) | – | 0.7 (≈ 1.74 µM) | – |
| 0.006 (≈ 0.015 µM) | – | 0.006 (≈ 0.015 µM) | C=CCO/N=C/c1ccc(OCCC2CCN(c3ccc(Cl)nn3)CC2)cc1 | 0.5 (≈ 1.25 µM) | – | 0.4 (≈ 0.998 µM) | – |
| 0.01 (≈ 0.0261 µM) | – | 0.004 (≈ 0.0105 µM) | CCO/N=C(\C)c1ccc(OCCC2CCN(c3ccc(C)nn3)CC2)cc1 | > 1 | – | > 1 | – |
| 0.009 (≈ 0.0251 µM) | – | – | CC(C)S(=O)(=O)n1c(N)nc2ccc(/C(=N/O)c3ccccc3)cc21 [ENVIROXIME] | 2 (≈ 5.58 µM) | – | – | – |
| 0.15 (≈ 0.423 µM) | – | 0.004 (≈ 0.0113 µM) | CO/N=C/c1ccc(OCCC2CCN(c3ccc(C)nn3)CC2)cc1 | > 1 | – | > 1 | – |
| 6 (≈ 15.5 µM) | 4.12 (≈ 10.6 µM) | – | CCC/N=C/c1ccc(OCCC2CCN(c3ccc(Cl)nn3)CC2)cc1 | 30 (≈ 77.5 µM) | > 50 | – | – |
| 2 (≈ 5.35 µM) | 1.01 (≈ 2.7 µM) | – | CN/N=C/c1ccc(OCCC2CCN(c3ccc(Cl)nn3)CC2)cc1 | 10 (≈ 26.7 µM) | > 50 | – | – |
| 0.004 (≈ 0.00993 µM) | – | 0.01 (≈ 0.0248 µM) | CCCO/N=C/c1ccc(OCCC2CCN(c3ccc(Cl)nn3)CC2)cc1 | > 1 | – | 0.4 (≈ 0.993 µM) | – |
| 0.6 (≈ 1.6 µM) | < 0.16 | – | CCC(=O)c1ccc(OCCC2CCN(c3ccc(Cl)nn3)CC2)cc1 | 7 (≈ 18.7 µM) | > 50 | – | – |
| 0.4 (≈ 0.993 µM) | – | 0.2 (≈ 0.496 µM) | CC/C(=N\OC)c1ccc(OCCC2CCN(c3ccc(Cl)nn3)CC2)cc1 | > 1 | – | 0.6 (≈ 1.49 µM) | – |
| – | – | – | Cc1cc(CCCOc2c(C)cc(-c3noc(C(F)(F)F)n3)cc2C)on1 [PLECONARIL] | – | – | – | EC50 (rhinovirus B14 [5]): 0.0313 µg/mL (≈ 0.0821 µM); EC50 (rhinovirus A15): 0.0698 µg/mL (≈ 0.183 µM); EC50 (rhinovirus A16): 0.108 µg/mL (≈ 0.283 µM); EC50 (rhinovirus A2 [6]): 0.0265 µg/mL (≈ 0.0694 µM); EC50 (rhinovirus A29): 0.0454 µg/mL (≈ 0.119 µM); EC50 (rhinovirus A39): 0.0449 µg/mL (≈ 0.118 µM); EC50 (rhinovirus A45): 1.91 µg/mL (≈ 5 µM); EC50 (rhinovirus A51): 0.0304 µg/mL (≈ 0.0797 µM); EC50 (rhinovirus A59): 0.387 µg/mL (≈ 1.02 µM); EC50 (rhinovirus A63): 0.0623 µg/mL (≈ 0.163 µM); EC50 (rhinovirus B70): 0.0539 µg/mL (≈ 0.141 µM); EC50 (rhinovirus B72): 0.469 µg/mL (≈ 1.23 µM); EC50 (rhinovirus A85): 0.034 µg/mL (≈ 0.0892 µM); EC50 (rhinovirus B86): 0.07 µg/mL (≈ 0.184 µM); EC50 (rhinovirus A89): 0.0293 µg/mL (≈ 0.0769 µM); EC50 (rhinovirus A9): 0.0372 µg/mL (≈ 0.0974 µM) |
